Activity calls are given as the source filed them. The calls are words filed in the database; no cut-off is given here.
Columns and labels:
Hepatitis C virus [1] = assay: Inhibition of hepatitis C virus replication in Huh7-K2040 cells in presence of fetal calf serum assessed viral RNA level at 0.1 mM by RT-PCR relative to control; format: functional
Summary of the method: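 Huh7-K2040 cells (subgenomic genotype 1b replicon) were seeded at 4 × 10^5 per 60-mm dish. From day 2 they were cultured in 10% FCS with 0.1 mM BSA-conjugated fatty acid for 72 h. HCV RNA was measured by real-time PCR with 36B4 as invariant control (comparative CT), relative to untreated FCS cells; mean ± SD, three independent experiments.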

Hepatitis C virus [2] = assay: Increase in hepatitis C virus replication in Huh7-K2040 cells in presence of delipidated fetal calf serum medium at 0.3 uM by RT-PCR relative to control; format: functional, organism-based; settings: Hepacivirus hominis
Summary of the method: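 Replicon-bearing Huh7 cells (genotype 1b subgenomic HCV replicon), 4 × 10^5 cells per 60-mm dish on day 0. On day 2 they were switched to medium with 10% delipidated FCS plus 0.3 μM lipid-soluble vitamin/lipid. Harvested after 72 h. HCV RNA was measured by qRT-PCR, normalized to 36B4 by comparative CT, relative to FCS-cultured controls; mean ± SD of three independent experiments.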

Hepatitis C virus [3] = assay: Inhibition of hepatitis C virus replication in Huh7-K2040 cells in presence of delipidated fetal calf serum assessed viral RNA level at 0.1 mM by RT-PCR relative to control; format: functional
Summary of the method: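 Huh7-K2040 cells seeded at 4 × 10^5 per 60-mm dish. On day 2 switched to 10% FCS or delipidated FCS with 0.1 mM BSA-conjugated fatty acids for 72 h. HCV RNA measured by real-time RT-PCR in triplicate, normalized to 36B4 by comparative CT, relative to untreated FCS control. Mean ± SD, three independent experiments.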

Hepatitis C virus [4] = assay: Increase of hepatitis C virus replication in Huh7-K2040 cells in fetal calf serum medium in absence of arachidonate by RT-PCR relative to control; format: functional, organism-based; settings: Hepacivirus hominis
Hepatitis C virus [5] = assay: Increase of hepatitis C virus replication in Huh7-K2040 cells in fetal calf serum medium in presence of arachidonate by RT-PCR relative to control; format: functional, organism-based; settings: Hepacivirus hominis
Summary of the method: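 Replicon Huh7-K2040 cells were seeded at 4 × 10^5 per 60-mm dish. On day 2 they went into 10% FCS or 10% delipidated FCS with 0.1 mM BSA-conjugated arachidonate, ± 0.3 μM vitamin E. Cells were harvested 72 h later. HCV RNA was determined by qRT-PCR (36B4 reference, comparative CT), relative to FCS controls.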

Hepatitis C virus [6] = assay: Restoration of hepatitis C virus replication in Huh7-K2040 cells in presence of delipidated fetal calf serum medium in absence of arachidonate by RT-PCR relative to control; format: functional, organism-based; settings: Hepacivirus hominis
Summary of the method: (§1)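 Huh7 cells carrying a genotype 1b subgenomic replicon were seeded on day 0. On day 2 they were moved to medium with 10% delipidated FCS, with or without 0.1 mM BSA-conjugated arachidonate, and given graded vitamin E. After 72 h HCV RNA was quantified by real-time PCR against 36B4 (comparative CT), relative to untreated controls kept in 10% FCS; three independent experiments.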

Hepatitis C virus [7] = assay: Restoration of hepatitis C virus replication in Huh7-K2040 cells in delipidated fetal calf serum medium assessed as increase in […] 40 nM in absence of arachidonate by RT-PCR relative to control; format: functional, organism-based; settings: Hepacivirus hominis; summary of the method: as §1
Hepatitis C virus [8] = assay: Increase of hepatitis C virus replication in Huh7-K2040 cells in delipidated fetal calf serum medium assessed as increase in […] at 40 nM in presence of arachidonate by RT-PCR relative to control; format: functional, organism-based; settings: Hepacivirus hominis; summary of the method: as §1
Hepatitis C virus [9] = assay: Increase of hepatitis C virus replication in Huh7-K2040 cells in delipidated fetal calf serum medium in presence of arachidonate by RT-PCR relative to control; format: functional, organism-based; settings: Hepacivirus hominis; summary of the method: as §1
[10] = Cytotoxicity against human Huh7-K2040 cells in delipidated fetal calf serum medium; format: cell-based; settings: huh-7
Summary of the method: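 Huh7-K2040 replicon cells (7 × 10^5 per 60-mm dish) moved on day 1 to medium with 10% delipidated FCS and 0.1 mM BSA-conjugated arachidonate, or to 10% FCS medium. Cells harvested at set times. Growth followed as total cellular protein by BCA, relative to protein at time 0. Data from a representative experiment.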

Hepatitis C virus [11] = assay: Inhibition of hepatitis C virus replication in Huh7-K2040 cells in presence of delipidated fetal calf serum medium assessed as decrease of malonaldehyde at 0.1 mM after 72 hrs relative to control; parameters: scale not given: the % may be the effect or the level left
Hepatitis C virus [12] = assay: Inhibition of hepatitis C virus replication in Huh7-K2040 cells in presence of fetal calf serum medium assessed as increase of malondialdehyde at 0.1 mM relative to control; format: functional, Hepacivirus hominis
Summary of the method: (§2)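 Huh7 or Huh7-K2040 cells seeded 7 × 10^5 per 60-mm dish. On day 1 switched to 10% FCS or 10% delipidated FCS, with or without 0.1 mM BSA-conjugated arachidonate and 0.3 μM vitamin E, for 16 h. MDA measured by TBARS kit at 532 nm in homogenates of cells pooled from two dishes, normalized to cellular protein. Mean ± SD, three independent experiments.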

Hepatitis C virus [13] = assay: Inhibition of hepatitis C virus replication in Huh7-K2040 cells in presence of delipidated fetal calf serum medium assessed as reduction in viral RNA level at 0.1 mM after 72 hrs relative to control; format: functional, Hepacivirus hominis; parameters: scale not given: the % may be the effect or the level left
Summary of the method: (§3)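 Time course in Huh7-K2040 cells (7 × 10^5 per 60-mm dish) given 10% delipidated FCS plus 0.1 mM BSA-conjugated arachidonate from day 1. HCV RNA measured by TaqMan real-time RT-PCR, normalized to 36B4 by comparative CT, relative to cells at time 0. Data from a representative experiment.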

Hepatitis C virus [14] = assay: Inhibition of hepatitis C virus replication in Huh7-K2040 cells in presence of delipidated fetal calf serum medium assessed as increase of malondialdehyde at 0.1 mM relative to control; format: functional, Hepacivirus hominis; summary of the method: as §2
Hepatitis C virus [15] = assay: Reversal of inhibition of hepatitis C virus replication in Huh7-K2040 cells in presence of delipidated fetal calf serum medium assessed as malondialdehyde level at 0.1 mM in presence of vitamin E; format: functional, organism-based; settings: Hepacivirus hominis; summary of the method: as §2
Hepatitis C virus [16] = assay: Inhibition of hepatitis C virus replication in Huh7-K2040 cells in presence of delipidated fetal calf serum medium by RT-PCR; format: functional, organism-based, Hepacivirus hominis
Summary of the method: (§4)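 Huh7-K2040 replicon cells (4 × 10^5 per 60-mm dish) switched on day 2 to 10% FCS or 10% delipidated FCS with graded BSA-conjugated arachidonate for 72 h. HCV RNA measured by real-time RT-PCR against 36B4 by comparative CT, relative to cells without arachidonate in the same serum. IC50 read from dose–response. Mean ± SD, three independent experiments.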

Hepatitis C virus [17] = assay: Inhibition of hepatitis C virus replication in Huh7-K2040 in presence of delipidated fetal calf serum medium assessed as increase of malondialdehyde at 0.1 mM after 12 to 24 hrs; format: functional, organism-based; settings: Hepacivirus hominis
Summary of the method: (§5)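 Huh7-K2040 cells (7 × 10^5 per 60-mm dish) switched on day 1 to 10% delipidated FCS with 0.1 mM BSA-conjugated arachidonate and harvested over a time course up to 72 h. MDA measured by TBARS assay at 532 nm, normalized to protein, relative to cells at time 0. Data from a representative experiment.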

Hepatitis C virus [18] = assay: Inhibition of hepatitis C virus replication in Huh7-K2040 cells in presence of delipidated fetal calf serum medium assessed as increase of malondialdehyde at 0.1 mM after 48 hrs; format: functional, organism-based; settings: Hepacivirus hominis; summary of the method: as §5
Hepatitis C virus [19] = assay: Inhibition of hepatitis C virus replication in Huh7-K2040 cells in presence of fetal calf serum medium by RT-PCR; format: functional, organism-based, Hepacivirus hominis; summary of the method: as §4
Hepatitis C virus [20] = assay: Inhibition of hepatitis C virus replication in Huh7-K2040 cells in presence of delipidated fetal calf serum medium assessed as reduction in viral RNA level at 0.1 mM after 12 hrs relative to control; format: functional, Hepacivirus hominis; parameters: scale not given: the % may be the effect or the level left; summary of the method: as §3

## CCCCCCCC/C=C\CCCCCCCC(=O)O
Hepatitis C virus [1]; Hepacivirus hominis
  Activity: inactive
Hepatitis C virus [2]
  Activity: inactive
Hepatitis C virus [3]; Hepacivirus hominis
  Activity: inactive

## CC/C=C\C/C=C\C/C=C\CCCCCCCC(=O)O [LINOLENIC ACID]
Hepatitis C virus [1]
  Activity: 50%

## O=C1O[C@H]([C@@H](O)CO)C(O)=C1O
Hepatitis C virus [2]
  Activity: inactive

## COC1=C(OC)C(=O)C(C/C=C(\C)CC/C=C(\C)CC/C=C(\C)CCC=C(C)C)=C(C)C1=O
Hepatitis C virus [2]
  Activity: Active

## VITAMIN E
Hepatitis C virus [4]
  Activity: inactive
Hepatitis C virus [5]
  Activity: inactive
Hepatitis C virus [6]
  Activity: Active
Hepatitis C virus [2]
  Activity: Active
Hepatitis C virus [7]
  Activity: Active
Hepatitis C virus [8]
  Activity: Active
Hepatitis C virus [9]
  Activity: 190%

## CCCCC/C=C\C/C=C\CCCCCCCC(=O)O [LINOLEIC ACID]
Hepatitis C virus [1]
  Activity: 50%

## CCCCC/C=C\C/C=C\C/C=C\C/C=C\CCCC(=O)O [ARACHIDONIC ACID]
[10]
  Activity: Non-toxic
Hepatitis C virus [11]
  Activity: >90%
Hepatitis C virus [12]
  Activity: 8
Hepatitis C virus [1]
  Activity: 50%
Hepatitis C virus [13]
  Activity: >90%
Hepatitis C virus [14]
  Activity: 48
Hepatitis C virus [15]
  Activity: Active
Hepatitis C virus [16]
  IC50: 10 µM
Hepatitis C virus [3]
  Activity: 95%
Hepatitis C virus [17]
  Activity: Active
Hepatitis C virus [18]
  Activity: inactive
Hepatitis C virus [19]
  IC50: 60 µM
Hepatitis C virus [20]
  Activity: 40%
